Key:
[1] = target: T1, LIMK1 (Homo sapiens, UniProt P53667); experiment: in vitro kinase assay, LIMK1; assay type: biochemical; settings: cofilin substrate; for effect on the kinase activity of LIMK1: concentrations of 1–30 μM
[2] = system: Lck; settings: read-out: IC50 for Lck; ref Jayasuriya et al., 1992; cited from earlier work
[3] = system: Jurkat cells; experiment: CXCL12-induced chemotaxis, Transwell, Jurkat cells; assay type: cell-based; settings: pretreated 30 min, 5 nM CXCL12, 3 h
Outline: (§1)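 Cells at 2×10^6 cells/ml in RPMI1640 with 0.5% BSA were pretreated 30 min at room temperature with test compound or vehicle (final 0.3% DMSO). 2×10^5 cells went into the upper well (5-µm pore Transwell). The lower well held RPMI, 0.5% BSA, 5 nM CXCL12 and compound or vehicle. After 3 h at 37°C, migrated cells in the lower well were counted. Mean ± SD of four independent experiments; one-way ANOVA with Dunnett's test.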

[4] = system: JCaM1.6 cells; experiment: CXCL12-induced chemotaxis, Transwell, JCaM1.6 cells; assay type: cell-based; settings: Lck-deficient JCaM1.6, pretreated 30 min, 5 nM CXCL12, 3 h
Outline: as §1

[5] = target: PAK3 (Homo sapiens, UniProt O75914); experiment: in vitro kinase assay, PAK3; assay type: biochemical
Sequence of PAK3 (O75914 177-559, species assumed): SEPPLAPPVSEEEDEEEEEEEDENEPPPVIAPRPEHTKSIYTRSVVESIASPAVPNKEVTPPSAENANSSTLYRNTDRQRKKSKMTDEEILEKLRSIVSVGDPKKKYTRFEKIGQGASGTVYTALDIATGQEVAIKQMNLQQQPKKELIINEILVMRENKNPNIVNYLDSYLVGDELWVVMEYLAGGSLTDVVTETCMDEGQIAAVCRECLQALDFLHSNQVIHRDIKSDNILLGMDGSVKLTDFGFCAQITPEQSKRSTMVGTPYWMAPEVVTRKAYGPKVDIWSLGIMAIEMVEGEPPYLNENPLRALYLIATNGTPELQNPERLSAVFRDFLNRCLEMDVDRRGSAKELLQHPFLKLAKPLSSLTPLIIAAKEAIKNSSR

[6] = target: ROCK (Homo sapiens, UniProt Q13464); experiment: in vitro kinase assay, ROCK; assay type: biochemical
Sequence of ROCK (Q13464 1-727): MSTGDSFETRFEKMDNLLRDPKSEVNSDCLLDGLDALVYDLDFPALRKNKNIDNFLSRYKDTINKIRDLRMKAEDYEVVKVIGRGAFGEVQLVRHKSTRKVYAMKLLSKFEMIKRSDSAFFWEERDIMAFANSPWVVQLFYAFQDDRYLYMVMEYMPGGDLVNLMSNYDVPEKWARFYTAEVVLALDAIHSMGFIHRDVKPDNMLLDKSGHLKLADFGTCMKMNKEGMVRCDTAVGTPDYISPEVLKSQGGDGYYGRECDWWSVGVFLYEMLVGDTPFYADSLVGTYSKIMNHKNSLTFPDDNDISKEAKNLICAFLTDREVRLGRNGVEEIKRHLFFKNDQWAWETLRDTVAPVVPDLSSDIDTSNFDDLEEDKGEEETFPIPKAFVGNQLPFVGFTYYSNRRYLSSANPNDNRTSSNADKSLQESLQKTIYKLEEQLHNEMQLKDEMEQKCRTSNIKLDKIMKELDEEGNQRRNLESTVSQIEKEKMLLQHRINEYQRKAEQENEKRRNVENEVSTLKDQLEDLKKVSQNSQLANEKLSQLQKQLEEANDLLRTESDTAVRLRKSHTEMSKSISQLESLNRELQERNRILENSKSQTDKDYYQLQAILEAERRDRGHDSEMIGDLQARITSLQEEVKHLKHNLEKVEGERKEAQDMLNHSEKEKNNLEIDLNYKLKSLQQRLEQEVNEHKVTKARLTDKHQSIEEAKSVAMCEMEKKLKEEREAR

[7] = target: PKCα (Homo sapiens, UniProt P17252); experiment: in vitro kinase assay, PKCα; assay type: biochemical
[8] = target: T1, LIMK1; assay type: biochemical; settings: range of inhibitor concentrations
[9] = target: CaMKIα (Homo sapiens, UniProt Q14012); experiment: in vitro kinase assay, CaMKIα; assay type: biochemical
Sequence of CaMKIα (Q14012 1-293, species assumed): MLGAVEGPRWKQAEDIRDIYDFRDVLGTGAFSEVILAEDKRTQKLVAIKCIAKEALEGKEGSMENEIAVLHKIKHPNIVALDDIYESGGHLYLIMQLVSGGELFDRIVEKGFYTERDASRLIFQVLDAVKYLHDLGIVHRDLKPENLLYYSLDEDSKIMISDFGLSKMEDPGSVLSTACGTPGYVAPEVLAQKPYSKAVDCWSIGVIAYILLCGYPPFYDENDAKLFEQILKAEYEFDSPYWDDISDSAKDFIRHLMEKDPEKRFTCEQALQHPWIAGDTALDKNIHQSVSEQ

[10] = system: P-cofilin in N1E-115 cells; experiment: cofilin phosphorylation immunoblot in LIMK1-CFP-overexpressing N1E-115 cells; assay type: cell-based; settings: 30 min
[11] = system: MDA-MB-231 cells; experiment: serum-induced Matrigel invasion assay, MDA-MB-231 cells; assay type: cell-based, human; settings: MDA-MB-231, Matrigel, 15 h
Outline: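 MDA-MB-231 cells (2×10^5 cells/ml) were serum-starved 3 h and resuspended in serum-free DMEM. They were pretreated 30 min at room temperature with test compound or vehicle (final 0.3% DMSO). Transwell inserts (8-µm pore) were coated with 50 µg Matrigel for 1 h at 37°C and washed three times with DMEM. 2×10^4 cells were loaded, with serum in the lower chamber. After 15 h, invaded cells on the lower membrane face were counted. Mean ± SD of six independent experiments; Dunnett's test.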

[12] = system: P-MAPK in Jurkat cells; experiment: CXCL12-induced MAPK phosphorylation in Jurkat cells; assay type: cell-based; settings: 5 nM CXCL12 for 5 min
Outline: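 Jurkat cells grown in RPMI with 10% FCS were stimulated with 5 nM CXCL12 for 5 min, with or without test compound. Cells were lysed in HEPES pH 7.4 lysis/kinase buffer containing NP-40, NaF, Na3VO4 and protease inhibitors. Lysates were immunoblotted for P-MAPK and total MAPK, alongside P-cofilin and cofilin.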

[13] = target: Src (Homo sapiens, UniProt P12931); experiment: in vitro kinase assay, active Src; assay type: biochemical
Sequence of Src (P12931 270-523 limits assumed): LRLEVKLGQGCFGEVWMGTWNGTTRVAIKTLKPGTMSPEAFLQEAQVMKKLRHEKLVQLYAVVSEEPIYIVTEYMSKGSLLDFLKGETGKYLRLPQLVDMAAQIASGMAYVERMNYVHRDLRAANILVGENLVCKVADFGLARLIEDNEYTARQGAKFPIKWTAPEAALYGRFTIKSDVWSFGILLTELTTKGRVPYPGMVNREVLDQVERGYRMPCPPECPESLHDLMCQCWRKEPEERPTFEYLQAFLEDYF

[14] = system: P-cofilin in Vero 2-2 cells; experiment: 2D gel analysis of 32P-labeled phospho-proteins in whole cell lysates; assay type: cell-based; settings: 10 μM, 5 h
[15] = system: Jurkat cells; experiment: CXCL12-induced lamellipodium formation in Jurkat cells; assay type: cell-based; settings: Dam 30 min, then 5 nM CXCL12 for 20 min
Outline: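 Jurkat cells were given 5 µM test compound or vehicle for 30 min, then 5 nM CXCL12 for 20 min. They were fixed and stained with rhodamine–phalloidin for F-actin, then scored into three classes: large lamellipodia, small lamellipodia, or round without lamellipodium. 200–300 cells were counted per experiment. Class percentages are mean ± SD of three independent experiments.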

[16] = system: epidermal Langerhans cells; experiment: hapten; assay type: in vivo, mouse; settings: 20 μM topical
Outline: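 BALB/c mice (8–10 wk): each ear painted with 20 µl of 20 µM test compound in 2% DMSO in 1:4 acetone/olive oil, or vehicle. 30 min later, 20 µl 3% TNCB or vehicle applied, ± 20 µM compound; repainted at 12 h; ears taken 24 h post-TNCB. NH4SCN-separated, acetone-fixed epidermal sheets stained with FITC anti-I-Ad; confocal imaging, 15 areas/ear; five experiments, mean ± SD, ANOVA/Dunnett.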

[17] = system: P-cofilin in Jurkat cells; experiment: CXCL12-induced cofilin phosphorylation in Jurkat cells; assay type: cell-based; settings: 5 nM CXCL12 for 5 min
Outline: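 Jurkat cells (RPMI, 10% FCS) were stimulated with 5 nM CXCL12 for 5 min. Lysates in HEPES pH 7.4 lysis/kinase buffer were immunoblotted for P-cofilin, cofilin, P-MAPK and MAPK. P-cofilin was expressed relative to control cells, set at 1.0.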

T1 sequence (P53667 whole entry): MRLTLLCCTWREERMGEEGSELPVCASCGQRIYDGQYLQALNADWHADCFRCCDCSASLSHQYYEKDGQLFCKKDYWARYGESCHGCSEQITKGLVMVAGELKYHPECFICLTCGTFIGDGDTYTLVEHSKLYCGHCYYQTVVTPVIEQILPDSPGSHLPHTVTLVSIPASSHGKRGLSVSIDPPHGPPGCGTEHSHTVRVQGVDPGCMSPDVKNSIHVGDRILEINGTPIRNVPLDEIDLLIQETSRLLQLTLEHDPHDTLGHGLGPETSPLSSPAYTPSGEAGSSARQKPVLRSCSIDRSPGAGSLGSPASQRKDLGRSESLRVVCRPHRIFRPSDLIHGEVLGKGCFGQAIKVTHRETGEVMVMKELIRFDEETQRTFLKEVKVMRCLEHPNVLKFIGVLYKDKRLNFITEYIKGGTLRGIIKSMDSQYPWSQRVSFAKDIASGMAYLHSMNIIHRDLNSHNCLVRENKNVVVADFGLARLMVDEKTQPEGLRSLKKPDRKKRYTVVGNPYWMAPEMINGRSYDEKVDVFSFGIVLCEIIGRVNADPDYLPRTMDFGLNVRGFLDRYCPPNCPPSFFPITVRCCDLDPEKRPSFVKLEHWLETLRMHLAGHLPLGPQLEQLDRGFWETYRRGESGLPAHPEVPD

NO [Hydroxylamine, hydroxylamine]
effect of hydroxylamine alone on LIMK1 activity ([1]; LIMK1-CFP): no effect

Cc1cc(O)c2c(c1)C(=O)c1cc(O)cc(O)c1C2=O [emodin]
IC50 [2]: 18.5 µM | effect on the kinase activity of LIMK1 [1]: no appreciable effect

COc1c(C=O)c(O)cc2c1C(=O)c1ccccc1C2=O [Dam, 3-hydroxy-1-methoxy-9,10-dioxoanthraquinone-2-carbaldehyde]
concentration range inhibiting CXCL12-induced chemotaxis [3]: 3 to 10 µM | concentration range inhibiting CXCL12-induced chemotaxis [4]: 3 to 10 µM | IC50 [5]: > 20 µM | IC50 [6]: > 20 µM | IC50 [7]: > 20 µM | concentration range inhibiting the kinase activity of LIMK1 in detailed in vitro BiFC assays [8]: 5 to 10 µM | IC50 [9]: > 20 µM | concentration range significantly decreasing P-cofilin level [10]: 5 to 10 µM | concentration range significantly suppressing serum-induced invasion [11]: 3 to 10 µM | effect on increase in P-MAPK after CXCL12 stimulation [12]: unaffected | IC50 [13]: > 20 µM | amount of P-cofilin in treated cells compared with untreated cells [14]: decreased | effect on lamellipodium formation after CXCL12 stimulation [15]: fewer cells with large lamellipodial protrusions and more cells with small or no lamellipodial protrusions | effect on hapten-induced Langerhans cell size changes ([16]; TNCB): no apparent effect | effect on Langerhans cell density of control ears ([16]; no TNCB): no effect | concentration range suppressing CXCL12-induced increase of P-cofilin [17]: 3 to 10 µM

O=C1c2c(O)ccc(O)c2C(=O)c2c(NCCNCCO)ccc(NCCNCCO)c21 [mitoxantrone]
effect on the kinase activity of LIMK1 [1]: no appreciable effect

Reference: PMC3952852 (Molecular Biology of the Cell, 2014)
